The Kd is the equilibrium constant for the complex coming apart. A word on the Ki: it is a dissociation constant, usually derived from enzyme kinetics or from competition with a known ligand.

Here are results for 16 molecules from PMC4014002 (The FEBS journal, 2014).

In test [1] the target is T1, human L-FABP T94A variant (Homo sapiens, UniProt P07148, T94A).
T1 sequence (P07148 1-127 T94A): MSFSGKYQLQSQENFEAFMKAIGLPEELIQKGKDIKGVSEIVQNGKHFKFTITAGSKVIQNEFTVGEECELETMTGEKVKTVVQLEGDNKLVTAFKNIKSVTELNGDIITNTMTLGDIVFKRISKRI
Kind of test: Circular dichroism, ligand-induced secondary structure change. To be noted: T94A 0.5 μM, 5 μM ligand, CD. The method in brief: (§1)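 Recombinant delipidated L-FABP (0.5 μM, by amino acid analysis) in 10 mM potassium phosphate pH 7.4. Ligand added to 5 μM from a 500 μM ethanol stock, giving 1% ethanol final. Stirred 10 min at 25 °C, then scanned 185–250 nm. Ten scans were averaged, buffer/ligand/ethanol background subtracted and smoothed. Secondary structure was analysed by CONTIN against the SDP48 reference set, and % change was taken relative to protein alone.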
A general note: Circular dichroism is the unequal absorption of left and right circularly polarised light.

Test [2] deals with T2, human wild-type L-FABP T94T (Homo sapiens, UniProt P07148).
T2 sequence (P07148 1-127): T1 sequence (P07148 1-127 T94A) with A94T
The description is as above. The following applies: T94T 0.5 μM, 5 μM ligand, CD. The method in brief: as §1

The target in test [3] is T3, rat L-FABP (Rattus norvegicus, UniProt P02692).
T3 sequence (P02692 1-127): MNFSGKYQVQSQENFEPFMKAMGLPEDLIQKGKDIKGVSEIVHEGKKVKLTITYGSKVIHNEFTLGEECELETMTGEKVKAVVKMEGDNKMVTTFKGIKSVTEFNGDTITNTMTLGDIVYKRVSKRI
The test is described as above. The following applies: rat L-FABP 0.5 μM, 5 μM ligand, CD. The method in brief: as §1

In test [4] the target is T3, rat L-FABP. Kind of test: ANS binding to L-FABP.
Test [5] concerns the target T2, human wild-type L-FABP T94T. Nature of the test: ANS binding to L-FABP.
In test [6] the target is T1, human L-FABP T94A variant. Nature of the test: ANS binding to L-FABP.
Test [7] deals with human L-FABP. The following applies: human L-FABP bound one ANS; cited from earlier work.
For test [8], the target named is T2, human wild-type L-FABP T94T. Kind of test: ANS displacement assay. Type of test: binding.
The target in test [9] is T1, human L-FABP T94A variant. Nature of the test: ANS displacement assay. The class given is binding.
Test [10] deals with T3, rat L-FABP. Nature of the test: ANS displacement assay. Type of test: binding. The procedure, abridged:
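Recombinant rat L-FABP (500nM, quantified by amino acid analysis) incubated 10 min with ANS (35μM) at pH 7.4, then titrated with small ligand aliquots. ANS emission scanned 410–600nm (380nm excitation). % ANS fluorescence remaining plotted vs ligand concentration gives EC50.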

The subject of test [11] is L-FABP T94A variant human subjects. To be noted: cited from earlier work.
In test [12] the target is T94T and T94A. The following applies: cited from earlier work.
The mark [13] stands for this setting: read-out: ANS Displacement – Ki, T94T 500nM, ANS 35μM, ND: no displacement.
Setting [14] is: read-out: ANS Displacement – Ki, T94A 500nM, ANS 35μM, ND: no displacement.
Setting [15] is: read-out: ANS Displacement – Ki, rat L-FABP 500nM, ANS 35μM, ND: no displacement.

Changes are numbered by the printed parent chain. Values joined by “and” are separate entries in the source; they are usually repeats but may differ in a detail not shown here. Identical values can stand only once. Counter-ions that a name gives are not always drawn. Like-named read-outs stand apart in the source and are kept apart here.

For `CCCCCCCC/C=C\CCCCCCCC(=O)OC(CO)CO` [2-OMG, 2-oleoyl glycerol], the “change in secondary structure (L-FABP/ligand – L-FABP only)” value (shortened to “change … (L-FABP/ligand – L-FABP only)”) in test [1], in test [2] and in [3] was “no or only small changes” throughout.
Take `O=S(=O)(O)c1cccc2cccc(Nc3ccccc3)c12` [ANS, 1-anilinonaphthalene-8-sulfonic acid]: the Kd in test [4] is 2500 ± 200 nM; in [5], 2300 ± 100 nM; in test [6], 2400 ± 100 nM; in test [7] it was 2000 nM. Besides, the results for the “Fluorescence emission Maximum” value in [4] (ANS bound to rat L-FABP), in test [5] (ANS bound to T94T) and in test [6] (ANS bound to T94A) were 477 nm, 480 nm and 480 nm, respectively. In [4] (forward titration, 500nM rat L-FABP), the Bmax is 1.4 and 1.42 ± 0.01. Besides, the “A.U./nM when fully bound (ANS fluorescence intensity/nM)” value is 0.8 A.U./nM and 0.78 ± 0.02 A.U./nM in test [4] (reverse titration, ANS 100nM, rat L-FABP); 1.0 A.U./nM and 1.03 ± 0.01 A.U./nM in [5] (reverse titration, ANS 100nM, T94T); 1.0 A.U./nM and 0.98 ± 0.04 A.U./nM in test [6] (reverse titration, ANS 100nM, T94A).
For the molecule `CCCCC/C=C\C/C=C\C/C=C\C/C=C\CCCC(=O)O` [Arachidonic acid, arachidonic acid], the figures for the Ki in [8], in test [9] and in test [10] were 113 ± 6 nM, 108 ± 6 nM and 110 ± 6 nM, respectively. In test [1], the “change … (L-FABP/ligand – L-FABP only)” value is on record as under 8%.
As for `CC/C=C\C/C=C\C/C=C\C/C=C\C/C=C\C/C=C\CCC(=O)O` [Docosahexaenoic acid, cis-4,7,10,13,16,19-docosahexaenoic acid], the Ki in test [8] is 72 ± 5 nM; in [9] it was 65 ± 9 nM; in test [10] it was 81 ± 15 nM.
For `CCC=CCC=CCC=CCC=CC/C=C\CCCC(=O)O` [Eicosapentaenoic acid, cis-5,8,11,14,17-eicosapentaenoic acid], the values for the Ki in test [8], in [9] and in [10] were 200 ± 30 nM, 190 ± 10 nM and 240 ± 30 nM, respectively.
Take `CCCCCCCC/C=C\CCCCCCCC(=O)OC[C@@H](O)COP(=O)(O)O` [LPA, Oleoyl-L-α-lysophosphatidic acid sodium salt]: the values for the Ki in test [8] (setting [13]) and in [9] (setting [14]) were 52 ± 7 nM and 36 ± 4 nM, respectively.
Turning to `CCCCC/C=C\C/C=C\CCCCCCCC(=O)O` [Linoleic acid, linoleic acid], the inhibition constant (Ki) in test [8] was determined as 113 ± 5 nM; in [9] it was 132 ± 3 nM; in test [10] it was 81 ± 5 nM.
In [10], `CCCCCCCC/C=C\CCCCCCCC(=O)O` [Oleic acid, oleic acid] displayed a Ki of 43 ± 2 nM.
As to `CCCCCCCC/C=C\CCCCCCCC(=O)SCCNC(=O)CCNC(=O)[C@H](O)C(C)(C)COP(=O)(O)OP(=O)(O)OC[C@H]1O[C@@H](n2cnc3c(N)ncnc32)[C@H](O)[C@@H]1OP(=O)(O)O` [Oleoyl CoA, Oleoyl Coenzyme A], the Ki in test [8] (setting [13]) was found to be 1110 ± 40 nM; in [9] (setting [14]), 1030 ± 20 nM; in test [10] (setting [15]), 2410 ± 120 nM.
For `CCCCCCCC/C=C\CCCCCCCC(=O)O[C@@H](CO)COC(=O)CCCCCCCCCCCCCCC` [PODG, 1-palmitoyl-2-oleoyl-sn-glycerol], the “change … (L-FABP/ligand – L-FABP only)” value in [1], in test [2] and in test [3] was “no or only small changes” in each case.
Regarding `CCCCCCCC/C=C\CCCCCCCC(=O)O[C@H](COC(=O)CCCCCCCCCCCCCCC)COP(=O)(O)O` [POPA, 1-palmitoyl-2-Oleoyl-sn-Glycero-3-Phosphate monosodium salt], the inhibition constant Ki is 2800 ± 300 nM in test [8] (setting [13]), 2800 ± 200 nM in test [9] (setting [14]) and 9100 ± 800 nM in test [10] (setting [15]).
For the molecule `CCCCCCCCCCCCCCCC(=O)O` [Palmitic acid, palmitic acid], the Ki stood at 38 ± 1 nM in test [8], 43 ± 1 nM in test [9] and 48 ± 1 nM in [10].
Taken in the same sequence, the figures for `CCCCCCCCCCCCCCCCCC(=O)O` [Stearic acid] were 29 ± 2 nM, 28 ± 1 nM and 37 ± 4 nM.
For `CC(C)OC(=O)C(C)(C)Oc1ccc(C(=O)c2ccc(Cl)cc2)cc1` [fenofibrate], the “lowering of elevated plasma triglyceride to basal levels” value in [11] was “less effective in lowering elevated plasma triglyceride to basal levels”.
For the molecule `CC(C)(Oc1ccc(C(=O)c2ccc(Cl)cc2)cc1)C(=O)O` [fenofibric acid], the “Ki, T94T compared with T94A” value in [12] is on record as “same (or similar) Ki”.
For the molecule `CC(C)CCC[C@@H](C)CCC[C@@H](C)CCCC(C)CC(=O)O` (stereo partly drawn) [phytanic acid], in [12], the “Ki, T94T compared with T94A” value is given as “same (or similar) Ki”.
